Tests used:
A2780 [1] = test: Potentiation of 5 uM cisplatin-induced toxicity in 5 uM cisplatin resistant human A2780 cells at 1.5 uM pretreated for 48 hrs followed by 5 uM cisplatin treatment by MTT assay; assay type: functional
MDA-MB-231 [2] = test: Potentiation of 10 uM cisplatin-induced toxicity in 1 uM cisplatin resistant human MDA-MB-231 cells at 1.5 uM pretreated for 48 hrs followed by 1 uM cisplatin treatment by MTT assay; assay type: functional
MDA-MB-231 [3] = test: Potentiation of 10 uM cisplatin-induced toxicity in 1 uM cisplatin resistant human MDA-MB-231 cells at 0.5 uM pretreated for 48 hrs followed by 1 uM cisplatin treatment by MTT assay; assay type: functional
MDA-MB-231 [4] = test: Potentiation of 10 uM cisplatin-induced toxicity in 1 uM cisplatin resistant human MDA-MB-231 cells at 0.25 uM pretreated for 48 hrs followed by 1 uM cisplatin treatment by MTT assay; assay type: functional
CAL-27 [5] = test: Potentiation of 1 uM cisplatin-induced toxicity in 1 uM cisplatin resistant human CAL27 cells at 1 uM pretreated for 48 hrs followed by 1 uM cisplatin treatment by MTT assay; assay type: functional
KYSE-510 [6] = test: Potentiation of 0.5 uM cisplatin-induced toxicity in 0.5 uM cisplatin resistant human KYSE-510 cells at 0.5 uM pretreated for 48 hrs followed by 0.5 uM cisplatin treatment by MTT assay; assay type: functional
CAL-27 [7] = test: Potentiation of 1 uM cisplatin-induced toxicity in 1 uM cisplatin resistant human CAL27 cells at 1.5 uM pretreated for 48 hrs followed by 1 uM cisplatin treatment by MTT assay; assay type: functional
MDA-MB-231 [8] = test: Potentiation of cisplatin-induced toxicity in cisplatin resistant human MDA-MB-231 cells at 1 uM pretreated for 48 hrs followed by cisplatin treatment by MTT assay; assay type: functional
In short: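 Resistant sublines pretreated 48 h with 1 μM HDAC inhibitor, then cisplatin over a concentration range for 72 h; MTT viability read at 544/690 nm. Cisplatin IC50 from four-parameter logistic fit of pooled data (≥3 experiments, triplicate); shift factor = IC50 of cisplatin alone divided by IC50 of the combination.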

Histone deacetylase 8 = molecular target: T1, Histone deacetylase 8 (Homo sapiens, UniProt Q9BY41); test: Inhibition of human HDAC8 by fluorescence assay
T1 sequence (Q9BY41 whole entry): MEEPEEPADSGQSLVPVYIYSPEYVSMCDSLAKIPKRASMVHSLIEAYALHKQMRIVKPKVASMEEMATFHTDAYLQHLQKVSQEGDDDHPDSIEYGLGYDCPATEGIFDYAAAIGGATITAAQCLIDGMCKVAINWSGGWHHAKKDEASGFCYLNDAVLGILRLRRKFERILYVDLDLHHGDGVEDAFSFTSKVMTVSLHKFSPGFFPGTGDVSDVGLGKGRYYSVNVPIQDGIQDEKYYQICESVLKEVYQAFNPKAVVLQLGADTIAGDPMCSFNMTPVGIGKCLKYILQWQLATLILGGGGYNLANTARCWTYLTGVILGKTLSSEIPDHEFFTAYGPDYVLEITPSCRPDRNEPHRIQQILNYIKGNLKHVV

Histone deacetylase 5 = Histone deacetylase 5 (Homo sapiens, UniProt Q9UQL6); test: Inhibition of human HDAC5 by fluorescence assay
CAL-27 [9] = test: Cytotoxicity against cisplatin resistant human CAL27 cells after 72 hrs by MTT assay; assay type: functional, cell-based; conditions: CAL-27, 72 h
A2780 [10] = test: Potentiation of 20 uM cisplatin-induced toxicity in 5 uM cisplatin resistant human A2780 cells at 0.5 uM pretreated for 48 hrs followed by 5 uM cisplatin treatment by MTT assay; assay type: functional
A2780 [11] = test: Potentiation of 20 uM cisplatin-induced toxicity in 5 uM cisplatin resistant human A2780 cells at 0.25 uM pretreated for 48 hrs followed by 5 uM cisplatin treatment by MTT assay; assay type: functional
CAL-27 [12] = test: Potentiation of 45 uM cisplatin-induced toxicity in 1 uM cisplatin resistant human CAL27 cells at 1.5 uM pretreated for 48 hrs followed by 1 uM cisplatin treatment by MTT assay; assay type: functional
CAL-27 [13] = test: Potentiation of 45 uM cisplatin-induced toxicity in 1 uM cisplatin resistant human CAL27 cells at 0.5 uM pretreated for 48 hrs followed by 1 uM cisplatin treatment by MTT assay; assay type: functional
CAL-27 [14] = test: Potentiation of 45 uM cisplatin-induced toxicity in 1 uM cisplatin resistant human CAL27 cells at 0.25 uM pretreated for 48 hrs followed by 1 uM cisplatin treatment by MTT assay; assay type: functional
MDA-MB-231 [15] = test: Potentiation of […] cisplatin-induced toxicity in 1 uM cisplatin resistant human MDA-MB-231 cells at 0.25 uM pretreated for 48 hrs followed by 1 uM cisplatin treatment by MTT assay; assay type: functional
A2780 [16] = test: Potentiation of 10 uM cisplatin-induced toxicity in 5 uM cisplatin resistant human A2780 cells at 1.5 uM pretreated for 48 hrs followed by 5 uM cisplatin treatment by MTT assay; assay type: functional
A2780 [17] = test: Potentiation of 10 uM cisplatin-induced toxicity in 5 uM cisplatin resistant human A2780 cells at 1 uM pretreated for 48 hrs followed by 5 uM cisplatin treatment by MTT assay; assay type: functional
A2780 [18] = test: Cytotoxicity against human A2780 cells after 72 hrs by MTT assay; assay type: functional, cell-based; conditions: A2780, 72 h
KYSE-510 [19] = test: Potentiation of 3.16 uM cisplatin-induced toxicity in 0.5 uM cisplatin resistant human KYSE-510 cells at 1.5 uM pretreated for 48 hrs followed by 0.5 uM cisplatin treatment by MTT assay; assay type: functional
CAL-27 [20] = test: Potentiation of 10 uM cisplatin-induced toxicity in 1 uM cisplatin resistant human CAL27 cells at 1 uM pretreated for 48 hrs followed by 1 uM cisplatin treatment by MTT assay; assay type: functional
CAL-27 [21] = test: Potentiation of 10 uM cisplatin-induced toxicity in 1 uM cisplatin resistant human CAL27 cells at 0.5 uM pretreated for 48 hrs followed by 1 uM cisplatin treatment by MTT assay; assay type: functional
MDA-MB-231 [22] = test: Potentiation of 40 uM cisplatin-induced toxicity in 1 uM cisplatin resistant human MDA-MB-231 cells at 1 uM pretreated for 48 hrs followed by 1 uM cisplatin treatment by MTT assay; assay type: functional
KYSE-510 [23] = test: Potentiation of 1 uM cisplatin-induced toxicity in 0.5 uM cisplatin resistant human KYSE-510 cells at 0.25 uM pretreated for 48 hrs followed by 0.5 uM cisplatin treatment by MTT assay; assay type: functional
CAL-27 [24] = test: Potentiation of 5 uM cisplatin-induced toxicity in 1 uM cisplatin resistant human CAL27 cells at 1 uM pretreated for 48 hrs followed by 1 uM cisplatin treatment by MTT assay; assay type: functional

Chain of Histone deacetylase 5 (Q9UQL6 whole entry): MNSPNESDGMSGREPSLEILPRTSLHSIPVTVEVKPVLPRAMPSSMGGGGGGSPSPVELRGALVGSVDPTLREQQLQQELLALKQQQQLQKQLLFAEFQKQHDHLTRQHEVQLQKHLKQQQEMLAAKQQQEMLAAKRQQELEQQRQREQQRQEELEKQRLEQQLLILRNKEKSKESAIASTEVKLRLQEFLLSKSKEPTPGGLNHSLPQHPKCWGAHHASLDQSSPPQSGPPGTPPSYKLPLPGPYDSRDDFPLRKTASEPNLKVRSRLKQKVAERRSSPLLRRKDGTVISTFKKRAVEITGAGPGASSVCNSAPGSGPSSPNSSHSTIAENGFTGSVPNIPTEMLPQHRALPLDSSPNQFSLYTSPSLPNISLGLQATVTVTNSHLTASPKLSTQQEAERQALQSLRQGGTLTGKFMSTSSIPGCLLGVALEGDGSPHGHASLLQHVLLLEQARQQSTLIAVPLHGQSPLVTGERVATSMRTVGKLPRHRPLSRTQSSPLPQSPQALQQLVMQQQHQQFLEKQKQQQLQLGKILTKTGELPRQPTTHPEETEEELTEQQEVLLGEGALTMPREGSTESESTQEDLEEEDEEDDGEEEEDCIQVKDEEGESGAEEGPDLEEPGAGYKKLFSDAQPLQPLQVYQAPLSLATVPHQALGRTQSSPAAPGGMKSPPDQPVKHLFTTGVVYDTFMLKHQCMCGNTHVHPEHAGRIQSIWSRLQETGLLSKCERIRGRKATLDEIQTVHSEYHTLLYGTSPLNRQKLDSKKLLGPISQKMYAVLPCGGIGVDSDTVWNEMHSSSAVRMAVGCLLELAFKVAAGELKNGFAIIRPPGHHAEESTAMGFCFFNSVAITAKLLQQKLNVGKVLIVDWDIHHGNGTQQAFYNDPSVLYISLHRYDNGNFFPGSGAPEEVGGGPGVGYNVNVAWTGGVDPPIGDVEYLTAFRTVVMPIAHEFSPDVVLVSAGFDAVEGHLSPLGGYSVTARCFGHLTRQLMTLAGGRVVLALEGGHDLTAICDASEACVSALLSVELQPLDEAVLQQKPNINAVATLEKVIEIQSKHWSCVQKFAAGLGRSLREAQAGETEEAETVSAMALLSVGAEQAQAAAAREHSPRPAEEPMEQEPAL

Cc1cc(C)cc(C(=O)NOCCCCCC(=O)NO)c1
Activity (A2780 [1]): Dose-dependent effect
fractional inhibitory concentration index (FICI) (A2780 [1]): 0.81
Activity (MDA-MB-231 [2]): Dose-dependent effect
fractional inhibitory concentration index (FICI) (MDA-MB-231 [2]): 0.79
Activity (MDA-MB-231 [3]): Dose-dependent effect
Activity (MDA-MB-231 [4]): Dose-dependent effect
Activity (CAL-27 [5]): Dose-dependent effect
Activity (KYSE-510 [6]): Dose-dependent effect
fractional inhibitory concentration index (FICI) (KYSE-510 [6]): 0.13
Activity (CAL-27 [7]): Dose-dependent effect
fractional inhibitory concentration index (FICI) (CAL-27 [7]): 0.48
Activity (MDA-MB-231 [8]): Dose-dependent effect
fold change (FC) (MDA-MB-231 [8]): 3.53
IC50 (Histone deacetylase 8): 1.28 µM
IC50 (Histone deacetylase 5): 0.00422 µM
IC50 (CAL-27 [9]): 1.81 µM
Activity (A2780 [10]): Dose-dependent effect
fractional inhibitory concentration index (FICI) (A2780 [10]): 0.58
Activity (A2780 [11]): Dose-dependent effect
fractional inhibitory concentration index (FICI) (A2780 [11]): 0.76
Activity (CAL-27 [12]): Dose-dependent effect
fractional inhibitory concentration index (FICI) (CAL-27 [12]): 0.23
Activity (CAL-27 [13]): Dose-dependent effect
fractional inhibitory concentration index (FICI) (CAL-27 [13]): 0.31
Activity (CAL-27 [14]): Dose-dependent effect
fractional inhibitory concentration index (FICI) (CAL-27 [14]): 0.27
Activity (MDA-MB-231 [15]): Dose-dependent effect
fractional inhibitory concentration index (FICI) (MDA-MB-231 [15]): 0.9
Activity (A2780 [16]): Dose-dependent effect
fractional inhibitory concentration index (FICI) (A2780 [16]): 0.68
Activity (A2780 [17]): Dose-dependent effect
fractional inhibitory concentration index (FICI) (A2780 [17]): 0.61
IC50 (A2780 [18]): 0.49 µM
Activity (KYSE-510 [19]): Dose-dependent effect
fractional inhibitory concentration index (FICI) (KYSE-510 [19]): 0.12
Activity (CAL-27 [20]): Dose-dependent effect
fractional inhibitory concentration index (FICI) (CAL-27 [20]): 0.24
Activity (CAL-27 [21]): Dose-dependent effect
fractional inhibitory concentration index (FICI) (CAL-27 [21]): 0.41
Activity (MDA-MB-231 [22]): Dose-dependent effect
fractional inhibitory concentration index (FICI) (MDA-MB-231 [22]): 0.78
Activity (KYSE-510 [23]): Dose-dependent effect
fractional inhibitory concentration index (FICI) (KYSE-510 [23]): 0.13
Activity (CAL-27 [24]): Dose-dependent effect
fractional inhibitory concentration index (FICI) (CAL-27 [24]): 0.26

— ChEMBL document CHEMBL2311425, “Histone deacetylase (HDAC) inhibitors with a novel connecting unit linker region reveal a selectivity profile for HDAC4 and HDAC5 with improved activity against chemoresistant cancer cells” (J Med Chem, 2013)
